Test results published in ChEMBL document CHEMBL4152223 (Eur J Med Chem, 2018).
In brackets after ≈: the same amount, converted by molar mass.

Assays:
[1] = Selectivity index, ratio of IC50 for human HepG2 cells to MIC for INH/RIF/rifabutine/STM/EMB resistant Mycobacterium tuberculosis 234/2005; type: toxicity; conditions: read-out: Selectivity Index
Procedure, shortened: (§1)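 SI is calculated as HepG2 IC50 divided by MIC. HepG2 cells (passage 2-4) were grown in EMEM with 10% FBS, L-glutamine and non-essential amino acids. Compounds in DMSO were tested in triplicate at eight concentrations, and viability was read by MTS tetrazolium reduction. 10% DMSO served as the 0% viability control.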

[2] = tested on: Mycobacterium tuberculosis; assay: Antimycobacterial activity against INH/RIF/rifabutine/STM/EMB resistant Mycobacterium tuberculosis 234/2005 after 21 days; type: functional; conditions: 234/2005, 504 h
Procedure, shortened: (§2)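 MIC against four MDR-TB strains and one XDR-TB strain, each inoculated at 10^-3 dilution, using the same broth method as for drug-susceptible M. tuberculosis. Concentrations tested were 1000 down to 1 µM in twofold-type steps (1000, 500, 250, 125, 62.5, 32, 16, 8, 4, 2, 1 µM). MIC is the lowest concentration with complete growth inhibition.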

[3] = Selectivity index, ratio of IC50 for human HepG2 cells to MIC for INH/RIF/rifabutine/STM/EMB/OFX/clofazimine resistant Mycobacterium tuberculosis Praha 4; type: toxicity; conditions: read-out: Selectivity Index; procedure, shortened: as §1
[4] = tested on: Mycobacterium tuberculosis; assay: Antimycobacterial activity against INH/RIF/rifabutine/STM/EMB/OFX/clofazimine resistant Mycobacterium tuberculosis Praha 4 after 14 days; type: functional; conditions: Praha 4, 336 h; procedure, shortened: as §2
[5] = tested on: Mycobacterium tuberculosis; assay: Antimycobacterial activity against INH/RIF/rifabutine/STM/EMB/clofazimine resistant Mycobacterium tuberculosis Praha 1 after 14 days; type: functional; conditions: Praha 1, 336 h; procedure, shortened: as §2
[6] = Selectivity index, ratio of IC50 for human HepG2 cells to MIC for INH/RIF/rifabutine/STM/EMB/clofazimine resistant Mycobacterium tuberculosis Praha 1; type: toxicity; conditions: read-out: Selectivity Index; procedure, shortened: as §1
[7] = tested on: Mycobacterium tuberculosis; assay: Antimycobacterial activity against INH/RIF/rifabutine/STM/EMB/OFX/gentamicin/amikacin resistant Mycobacterium tuberculosis Praha 131 after 21 days; type: functional; conditions: Praha 131, 504 h; procedure, shortened: as §2
[8] = tested on: Mycobacterium tuberculosis; assay: Antimycobacterial activity against INH/RIF/rifabutine/STM/EMB/OFX/gentamicin/amikacin resistant Mycobacterium tuberculosis Praha 131 after 14 days; type: functional; conditions: Praha 131, 336 h; procedure, shortened: as §2
[9] = tested on: Mycobacterium tuberculosis; assay: Antimycobacterial activity against INH/RIF/rifabutine/STM/EMB/OFX/clofazimine resistant Mycobacterium tuberculosis Praha 4 after 21 days; type: functional; conditions: Praha 4, 504 h; procedure, shortened: as §2
[10] = tested on: Mycobacterium tuberculosis; assay: Antimycobacterial activity against INH/RIF/rifabutine/STM/EMB/clofazimine resistant Mycobacterium tuberculosis Praha 1 after 21 days; type: functional; conditions: Praha 1, 504 h; procedure, shortened: as §2
[11] = tested on: Mycobacterium tuberculosis; assay: Antimycobacterial activity against INH/RIF/rifabutine/STM/EMB resistant Mycobacterium tuberculosis 234/2005 after 14 days; type: functional; conditions: 234/2005, 336 h; procedure, shortened: as §2
[12] = Selectivity index, ratio of IC50 for human HepG2 cells to MIC for INH/RIF/rifabutine/STM/EMB/OFX/gentamicin/amikacin resistant Mycobacterium tuberculosis Praha 131; type: toxicity; conditions: read-out: Selectivity Index; procedure, shortened: as §1
[13] = Selectivity index, ratio of IC50 for human HepG2 cells to MIC for INH/RIF/rifabutine/STM resistant Mycobacterium tuberculosis 9449/2006; type: toxicity; conditions: read-out: Selectivity Index; procedure, shortened: as §1
[14] = tested on: Mycobacterium tuberculosis; assay: Antimycobacterial activity against INH/RIF/rifabutine/STM resistant Mycobacterium tuberculosis 9449/2006 after 14 days; type: functional; conditions: 9449/2006, 336 h; procedure, shortened: as §2
[15] = tested on: Mycobacterium tuberculosis; assay: Antimycobacterial activity against INH/RIF/rifabutine/STM resistant Mycobacterium tuberculosis 9449/2006 after 21 days; type: functional; conditions: 9449/2006, 504 h; procedure, shortened: as §2
[16] = Selectivity ratio of MIC for INH/RIF/rifabutine/STM/EMB/OFX/gentamicin/amikacin resistant Mycobacterium tuberculosis Praha 131 to MIC for Mycobacterium tuberculosis H37Rv; type: functional
[17] = Selectivity ratio of MIC for INH/RIF/rifabutine/STM resistant Mycobacterium tuberculosis 9449/2006 to MIC for Mycobacterium tuberculosis H37Rv; type: functional
[18] = Selectivity ratio of MIC for INH/RIF/rifabutine/STM/EMB/OFX/clofazimine resistant Mycobacterium tuberculosis Praha 4 to MIC for Mycobacterium tuberculosis H37Rv; type: functional
[19] = Selectivity ratio of MIC for INH/RIF/rifabutine/STM/EMB resistant Mycobacterium tuberculosis 234/2005 to MIC for Mycobacterium tuberculosis H37Rv; type: functional
[20] = Selectivity ratio of MIC for INH/RIF/rifabutine/STM/EMB/clofazimine resistant Mycobacterium tuberculosis Praha 1 to MIC for Mycobacterium tuberculosis H37Rv; type: functional

Structure (SMILES)	selectivity ratio [1]	MIC [2]	selectivity ratio [3]	MIC [4]	MIC [5]	selectivity ratio [6]	MIC [7]	MIC [8]	MIC [9]	MIC [10]	MIC [11]	selectivity ratio [12]	selectivity ratio [13]	MIC [14]	MIC [15]	Ratio [16]	Ratio [17]	Ratio [18]	Ratio [19]	Ratio [20]
CCNC(=O)NNC(=O)c1ccncc1	> 32	125 µM (≈ 26 µg/mL)	> 32	125 µM (≈ 26 µg/mL)	125 µM (≈ 26 µg/mL)	> 32	125 µM (≈ 26 µg/mL)	125 µM (≈ 26 µg/mL)	125 µM (≈ 26 µg/mL)	125 µM (≈ 26 µg/mL)	125 µM (≈ 26 µg/mL)	> 32	> 32	125 µM (≈ 26 µg/mL)	125 µM (≈ 26 µg/mL)	–	–	–	–	–
CNC(=O)NNC(=O)c1ccncc1	> 80	62.5 µM (≈ 12.1 µg/mL)	> 80	62.5 µM (≈ 12.1 µg/mL)	62.5 µM (≈ 12.1 µg/mL)	> 80	62.5 µM (≈ 12.1 µg/mL)	32 µM (≈ 6.21 µg/mL)	62.5 µM (≈ 12.1 µg/mL)	62.5 µM (≈ 12.1 µg/mL)	62.5 µM (≈ 12.1 µg/mL)	> 80	> 80	62.5 µM (≈ 12.1 µg/mL)	62.5 µM (≈ 12.1 µg/mL)	< 125	< 125	< 125	< 125	< 125
CCCNC(=O)NNC(=O)c1ccncc1	> 312	16 µM (≈ 3.56 µg/mL)	> 312	16 µM (≈ 3.56 µg/mL)	16 µM (≈ 3.56 µg/mL)	> 312	16 µM (≈ 3.56 µg/mL)	16 µM (≈ 3.56 µg/mL)	16 µM (≈ 3.56 µg/mL)	16 µM (≈ 3.56 µg/mL)	16 µM (≈ 3.56 µg/mL)	> 312	> 312	16 µM (≈ 3.56 µg/mL)	16 µM (≈ 3.56 µg/mL)	< 125	< 125	< 125	< 125	< 125
CCCCCCCCCCCCNc1nnc(-c2ccncc2)o1	> 6.25	8 µM (≈ 2.64 µg/mL)	> 6.25	4 µM (≈ 1.32 µg/mL)	4 µM (≈ 1.32 µg/mL)	> 6.25	8 µM (≈ 2.64 µg/mL)	4 µM (≈ 1.32 µg/mL)	8 µM (≈ 2.64 µg/mL)	8 µM (≈ 2.64 µg/mL)	4 µM (≈ 1.32 µg/mL)	> 12.5	> 6.25	4 µM (≈ 1.32 µg/mL)	4 µM (≈ 1.32 µg/mL)	–	–	–	–	–
